Laboratory results: ChEMBL document CHEMBL4316604, “Discovery of Isaindigotone Derivatives as Novel Bloom's Syndrome Protein (BLM) Helicase Inhibitors That Disrupt the BLM/DNA Interactions and Regulate the Homologous Recombination Repair” (J Med Chem, 2019)
Active and inactive are the calls of the source. The rule behind the calls is not given here.

Legend:
[1] = target: T1, RecQ-like DNA helicase BLM (Homo sapiens, UniProt P54132); test: Inhibition of BLM in human HCT116 cells assessed as induction of HRR up-regulation at 1 uM after 24 hrs by GFP-based flow cytometry relative to untreated control; assay type: cell-based
Summary of the method: (§1)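 HCT116 cells (2×10^5) co-transfected with DR-GFP HRR reporter and I-SceI plasmid; 24 h later treated with 0–2 μM ligand (reference 0–50 μM); BLM siRNA knockdown where stated. GFP-positive cells counted by flow cytometry and normalised to untreated; triplicate, mean ± SD.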

DNA = test: Binding affinity to DNA (unknown origin) up to 2 molar ratio by ITC; assay type: nucleic-acid assay
Summary of the method: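 ITC at 25 °C in 2 mM MgCl2, 10 mM KH2PO4, pH 7.5: ligand (0.6 mM, syringe) titrated in 10 μL injections, 300 s apart, into BLM642-1296 wild-type or point mutant, or DNA (0.04 mM, cell). His-tagged BLM from E. coli BL21(DE3), induced with […] at 16 °C for 24 h. Heats integrated, fitted to 1:1 model for KD.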

[2] = tested on: RecQ-like DNA helicase BLM (Homo sapiens), P54132 [Y995A]; test: Inhibition of His-tagged BLM Y995A mutant (unknown origin) binding to DNA assessed as effect on unbound DNA
Summary of the method: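 Truncated His-tagged BLM (residues 642-1296) mutant expressed in E. coli BL21(DE3). ELISA with 5′-biotin forked DNA (50 nM) immobilized on streptavidin plates at 4 °C overnight. BLM at 100 nM final was premixed with half-diluted compound (≤1% DMSO) on ice for 1 h, then added at 37 °C for 1 h. Bound BLM was detected with anti-BLM/HRP-TMB at A450; curves were Hill-fitted.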

[3] = target: T1, RecQ-like DNA helicase BLM; test: Inhibition of BLM in human HCT116 cells assessed as induction of HRR up-regulation at 1 uM after 24 hrs in presence of siRNA by GFP-based flow cytometry; assay type: cell-based; summary of the method: as §1
HCT-116 [4] = test: Antiproliferative activity against human HCT116 cells up to 2 uM incubated up to 15 days by MTT assay; assay type: functional, cell-based
HCT-116 [5] = test: Induction of apoptosis in human HCT116 cells assessed as increase in cleaved caspase 3 expression at 2 uM after 48 hrs by Western blot analysis; assay type: functional, cell-based
Summary of the method: (§2)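 HCT116 cells treated with ligand (DNA-damage proteins 24 h, apoptosis proteins 48 h), lysed in RIPA at 4 °C. 40 μg protein per lane resolved by SDS-PAGE, blotted to PVDF, probed with damage and apoptosis antibody panels; β-actin loading control; chemiluminescent detection.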

[6] = target: T1, RecQ-like DNA helicase BLM; test: Inhibition of His-tagged BLM (unknown origin) expressed in Escherichia coli BL21 (DE3) assessed as reduction in BLM helicase unwinding activity at 50 uM using 5'-biotin labeled forked-DNA as substrate after 1 hr by PAGE analysis
Summary of the method: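 BLM642-1296 (His-tagged, E. coli BL21(DE3)) preincubated with ligand (1.0, 10, 50 μM; ≤1% DMSO) for 1 h at 4 °C. Reaction: 8 nM annealed 5′-biotin duplex forked DNA, 32 nM BLM, 2 mM ATP, 0.1% BSA, 1 h.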

HCT-116 [7] = test: Effect on RAD51 protein expression in human HCT116 cells at 1 to 2 after 24 hrs; assay type: functional, cell-based; summary of the method: as §2
[8] = target: T1, RecQ-like DNA helicase BLM; test: Inhibition of BLM recruitment to DSB sites on chromosomes in human HCT116 cells at 0.5 to 1 uM after 48 hrs by ChIP assay; assay type: cell-based
Summary of the method: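 HCT116 cells co-transfected with HRR(−) reporter DSB model (or chromosomal I-SceI DSBs) and I-SceI; after 24 h given 0–2 μM ligand for 24 h. Crosslinked in 1% formaldehyde, chromatin digested by micrococcal nuclease to 0.2–0.5 kb, IP with anti-BLM or anti-RAD51 (IgG control). qPCR at DSB sites, normalised to untreated; triplicate.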

HCT-116 [9] = test: Chemosensitization activity in human HCT116 cells assessed as cisplatin-induced antiproliferative activity at 1.25 uM in presence of cisplatin and BLM siRNA after 24 hrs by MTT assay (reference value: 15.4%); assay type: functional, cell-based

T1 sequence (P54132 whole entry): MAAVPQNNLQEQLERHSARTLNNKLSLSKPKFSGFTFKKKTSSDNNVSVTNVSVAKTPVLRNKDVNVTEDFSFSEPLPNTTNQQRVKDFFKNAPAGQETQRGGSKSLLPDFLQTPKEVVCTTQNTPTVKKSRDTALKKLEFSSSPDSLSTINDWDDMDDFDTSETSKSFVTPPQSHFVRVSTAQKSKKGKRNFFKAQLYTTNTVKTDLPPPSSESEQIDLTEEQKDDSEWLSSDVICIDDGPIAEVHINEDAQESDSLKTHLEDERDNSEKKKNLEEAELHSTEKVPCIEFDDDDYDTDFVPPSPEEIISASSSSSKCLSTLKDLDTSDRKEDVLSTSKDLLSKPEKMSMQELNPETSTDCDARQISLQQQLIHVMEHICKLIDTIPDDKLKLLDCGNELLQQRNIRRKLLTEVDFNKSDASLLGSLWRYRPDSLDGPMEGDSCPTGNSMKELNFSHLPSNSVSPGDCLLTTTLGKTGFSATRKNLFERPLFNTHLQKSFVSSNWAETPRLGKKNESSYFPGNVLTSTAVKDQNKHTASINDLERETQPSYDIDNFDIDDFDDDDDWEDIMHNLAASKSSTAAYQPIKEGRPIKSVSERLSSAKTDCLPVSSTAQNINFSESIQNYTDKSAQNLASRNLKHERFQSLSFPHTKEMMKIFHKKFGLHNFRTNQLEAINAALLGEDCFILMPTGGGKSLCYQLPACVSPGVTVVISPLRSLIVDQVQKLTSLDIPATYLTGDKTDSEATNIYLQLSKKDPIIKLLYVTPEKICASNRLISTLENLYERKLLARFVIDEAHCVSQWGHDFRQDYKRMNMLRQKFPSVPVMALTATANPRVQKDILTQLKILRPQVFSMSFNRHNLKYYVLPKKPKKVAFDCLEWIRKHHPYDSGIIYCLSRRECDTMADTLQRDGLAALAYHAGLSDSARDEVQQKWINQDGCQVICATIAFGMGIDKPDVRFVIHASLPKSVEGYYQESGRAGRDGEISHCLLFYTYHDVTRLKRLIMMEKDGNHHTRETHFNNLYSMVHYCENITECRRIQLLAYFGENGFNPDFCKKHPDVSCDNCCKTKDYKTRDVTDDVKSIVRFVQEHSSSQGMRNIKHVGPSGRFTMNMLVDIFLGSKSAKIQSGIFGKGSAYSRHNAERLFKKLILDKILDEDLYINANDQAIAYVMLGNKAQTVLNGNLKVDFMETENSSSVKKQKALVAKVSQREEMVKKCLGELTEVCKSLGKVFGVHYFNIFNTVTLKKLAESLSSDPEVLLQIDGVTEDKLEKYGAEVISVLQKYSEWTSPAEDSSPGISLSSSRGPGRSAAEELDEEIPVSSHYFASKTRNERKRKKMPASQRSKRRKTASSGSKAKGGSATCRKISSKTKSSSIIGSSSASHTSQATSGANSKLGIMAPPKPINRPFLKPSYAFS
RecQ-like DNA helicase BLM (Homo sapiens), P54132 [Y995A], sequence (P54132 whole entry Y995A, the tested form may be a part): as the sequence (P54132 whole entry) above, with Y995A counted along it

fold change (FC) [1]: < 3
Activity (DNA): inactive
inhibition [2]: inactive
inhibition [3]: Active
inhibition [6]: Active
inhibition [8]: Active
Structure (SMILES): CCN(CC)CCCNc1cc2nc3n(c(=O)c2cc1F)CC/C3=C\c1ccc(C(C)C)cc1
Activity (HCT-116 [4]): Active
Activity (HCT-116 [5]): Active
Activity (HCT-116 [7]): inactive
Activity (HCT-116 [9]): Active
